# Source: ChEMBL document CHEMBL1221230, “Inhibition of eukaryotic translation elongation by cycloheximide and lactimidomycin” (Nat Chem Biol, 2010)
# Active and inactive are the calls of the source. The calls are words filed in the database; no cut-off is given here.
# Legend:
# Hs-578T = assay: Anticancer activity against human Hs 578T cells after 24 hrs by [3H]thymidine incorporation assay; type: functional, cell-based
# MDA-MB-231 [1] = assay: Antitumor activity against human MDA-MB-231 cells xenografted in nude mouse assessed as inhibition of tumor growth at 0.6 mg/kg, sc qd for 1 month administered post tumor implantation; type: functional, organism-based; parameters: dose 0.6 mg/kg
# Outline: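 Two million MDA-MB-231 cells injected subcutaneously into female nude mice; once tumours palpable, compound 0.6 mg/kg or solvent given daily for one month; tumour growth followed.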
# [2] = biological target: Elongation factor 2 (Homo sapiens) (UniProt P13639); assay: Inhibition of eEF2-mediated tRNA translocation assessed as decrease in tripeptide (Met-Phe-Phe) formation by TLC
# MDA-MB-231 [3] = assay: Antiproliferative activity against human MDA-MB-231 cells assessed as incorporation of [3H]thymidine in nuclear DNA at 2.5 uM after 24 hrs by scintillation counting; type: functional, cell-based
# Outline: (§1)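 Each of three tumour cell lines incubated with compound at 2.5 μM for 24 h, then [³H]thymidine added to monitor DNA synthesis; initial proliferation screen.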
# HeLa [4] = assay: Inhibition of protein synthesis in human HeLa cells assessed as [35S]cysteine/methionine utilization after 2 hrs by scintillation spectroscopy; type: functional, cell-based
# Outline: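 HeLa cells incubated 2 h with varying compound concentrations plus [³⁵S]cysteine/methionine (translation) or [³H]uridine (transcription). Protein synthesis: scintillation counting of TCA-precipitated protein on PVDF membrane. Transcription: scintillation counting of nucleic acids bound to GF/C glass fibre filter.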
# [5] = Binding affinity to 60S ribosome E-site by footprinting assay
# Outline: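 DMS footprinting of salt-washed 80S ribosomes preincubated 5 min at room temperature with compound, DMS then 5 min at 37°C; rRNA primer extension with AMV reverse transcriptase and [α-³²P]TTP, sequencing gel. For K_D, 300 μl volume at 50 or 100 nM ribosomes titrated with increasing compound.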
# [6] = biological target: T1, Elongation factor 1-alpha 1 (Homo sapiens) (UniProt P68104); assay: Inhibition of eEF1A-mediated tRNA binding to ternary complex at 200 uM after 10 mins by filtration binding assay
# T1 sequence (whole entry): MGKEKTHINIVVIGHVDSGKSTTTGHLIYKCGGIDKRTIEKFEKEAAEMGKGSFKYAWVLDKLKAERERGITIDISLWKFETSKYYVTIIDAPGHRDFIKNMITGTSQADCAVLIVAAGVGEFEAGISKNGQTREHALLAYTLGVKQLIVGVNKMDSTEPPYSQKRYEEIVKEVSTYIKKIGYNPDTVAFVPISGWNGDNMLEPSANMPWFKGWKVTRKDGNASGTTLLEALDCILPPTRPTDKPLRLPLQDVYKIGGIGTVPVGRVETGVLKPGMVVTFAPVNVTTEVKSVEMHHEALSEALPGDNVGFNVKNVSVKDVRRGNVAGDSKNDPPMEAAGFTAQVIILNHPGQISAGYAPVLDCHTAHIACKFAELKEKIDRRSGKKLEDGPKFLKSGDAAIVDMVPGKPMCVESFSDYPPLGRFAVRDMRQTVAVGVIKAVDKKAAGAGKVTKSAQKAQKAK
# Outline: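 Ribosomes (89 pmol) in 20 mM HEPES pH 7.4, 100 mM KCl, 10 mM MgCl₂, 1 mM DTT with 200 ng poly(U), 2.2 μg eEF1A, 150 μM GDPNP and 200 μM compound, before 10 pmol [¹⁴C]Phe-tRNA^Phe added; 10 min at 37°C; nitrocellulose filtration, scintillation counting.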
# Saccharomyces cerevisiae [7] = assay: Antimicrobial activity against Saccharomyces cerevisiae BY724 expressing ribosomal protein cyh2 and harboring mutation in rpl28; type: functional, organism-based
# Outline: (§2)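 Four isogenic S. cerevisiae strain pairs, each differing only by presence or absence of cyh2, exposed to varying compound concentrations; growth read by optical density; IC50 derived per strain, resistance as ratio between paired strains.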
# HEK-293T [8] = assay: Effect on polyribosome profiling in human HEK293T cells assessed as depletion of polysomes at 50 uM after 30 mins by spectrophotometry; type: functional, cell-based
# Outline: (§3)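 HEK 293T cells treated 30 min with compound, then lysed; lysates centrifuged through 15–45% sucrose gradient to give polysome profiles.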
# Oryctolagus cuniculus = species: Oryctolagus cuniculus; assay: Inhibition of translational activity in rabbit reticulocyte assessed as occurrence of ribosomal arrest at start codon at 200 uM by toeprinting assay; type: functional
# Outline: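 Labelled rabbit β-globin mRNA incubated in rabbit reticulocyte lysate with inhibitor; mixture centrifuged through sucrose gradient, 80S fractions taken to isolate stalled ribosomes; primer extended by AMV reverse transcriptase toward stalled ribosome to map arrest site.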
# HEK-293T [9] = assay: Effect on polyribosome profiling in human HEK293T cells assessed as accumulation of 80S ribosomes at 50 uM after 30 mins by spectrophotometry; type: functional, cell-based; outline: as §3
# HeLa [10] = assay: Antiproliferative activity against human HeLa cells assessed as incorporation of [3H]thymidine in nuclear DNA at 2.5 uM after 24 hrs by scintillation counting; type: functional, cell-based; outline: as §1
# Saccharomyces cerevisiae [11] = assay: Antimicrobial activity against Saccharomyces cerevisiae BY108; type: functional, organism-based; outline: as §2
# Saccharomyces cerevisiae [12] = assay: Antimicrobial activity against Saccharomyces cerevisiae JB281; type: functional, organism-based; outline: as §2
# Saccharomyces cerevisiae [13] = assay: Fold resistance, ratio of IC50 for Saccharomyces cerevisiae BY724 expressing ribosomal protein cyh2 and harboring mutation in rpl28 to IC50 for Saccharomyces cerevisiae BY108; type: functional; outline: as §2
# Saccharomyces cerevisiae [14] = assay: Fold resistance, ratio of IC50 for Saccharomyces cerevisiae BY686 expressing ribosomal protein cyh2 and harboring mutation in rpl28 to IC50 Saccharomyces cerevisiae JB503; type: functional; outline: as §2
# HCC2218 = assay: Anticancer activity against human HCC2218 cells after 24 hrs by [3H]thymidine incorporation assay; type: functional, cell-based
# Saccharomyces cerevisiae [15] = assay: Fold resistance, ratio of IC50 Saccharomyces cerevisiae J407alpha expressing ribosomal protein cyh2 and harboring mutation in rpl28 to IC50 for Saccharomyces cerevisiae J47alpha; type: functional; outline: as §2
# Saccharomyces cerevisiae [16] = assay: Fold resistance, ratio of IC50 for Saccharomyces cerevisiae BY740 expressing ribosomal protein cyh2 and harboring mutation in rpl28 to IC50 for Saccharomyces cerevisiae […]; type: functional; outline: as §2
# [17] = biological target: Elongation factor 2 (Homo sapiens) (UniProt P13639); assay: Inhibition of eEF2-mediated tRNA translocation assessed as induction of dipeptide accumulation by TLC
# HCC1937 = assay: Anticancer activity against human HCC1937 cells after 24 hrs by [3H]thymidine incorporation assay; type: functional, cell-based
# MCF-10A = assay: Anticancer activity against human MCF10A cells after 24 hrs by [3H]thymidine incorporation assay; type: functional, cell-based
# BT-474 = assay: Anticancer activity against human BT474 cells after 24 hrs by [3H]thymidine incorporation assay; type: functional, cell-based
# MDA-MB-231 [18] = assay: Anticancer activity against human MDA-MB-231 cells after 24 hrs by [3H]thymidine incorporation assay; type: functional, cell-based
# [19] = biological target: Elongation factor 2 (Homo sapiens) (UniProt P13639); assay: Inhibition of eEF2-mediated tRNA translocation assessed as inhibition of phenylalanyl puromycin formation
# Outline: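 Set up as eEF1A binding assay but with GTP; 5 min at 37°C, compound added to 200 μM final, 5 min at room temperature, then eEF2, puromycin and GTP added; 10 min at 37°C; ethyl acetate-extractable phenylalanyl-puromycin counted by scintillation.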
# Saccharomyces cerevisiae [20] = assay: Antimicrobial activity against Saccharomyces cerevisiae J407alpha expressing ribosomal protein cyh2 and harboring mutation in rpl28; type: functional, organism-based; outline: as §2
# [21] = Inhibition of elF4A-mediated renilla luciferase translational activity at 200 to 2000 nM in presence of HCV IRES element
smiles,measurement,setting,value
C/C(=C\[C@H](C)C(=O)C[C@H](O)CC1CC(=O)NC(=O)C1)[C@@H]1OC(=O)/C=C/CC/C=C/C=C\[C@@H]1C [LACTIMIDOMYCIN],Activity,Hs-578T,Active
same,Activity,MDA-MB-231 [1],Active
same,inhibition,[2],Active
same,Activity,MDA-MB-231 [3],inactive
same,IC50,HeLa [4],0.0378 µM
same,inhibition,HeLa [4],Dose-dependent effect
same,Activity,[5],Dose-dependent effect
same,Kd,[5],0.5 µM
same,inhibition,[6],inactive
same,IC50,Saccharomyces cerevisiae [7],6.53 µM
same,Activity,HEK-293T [8],Active
same,inhibition,Oryctolagus cuniculus,Active
same,Activity,HEK-293T [9],Active
same,Activity,HeLa [10],inactive
same,IC50,Saccharomyces cerevisiae [11],0.488 µM
same,IC50,Saccharomyces cerevisiae [12],0.059 µM
same,Ratio IC50,Saccharomyces cerevisiae [13],13.4
same,Ratio IC50,Saccharomyces cerevisiae [14],10.3
same,Activity,HCC2218,Active
same,Ratio IC50,Saccharomyces cerevisiae [15],241
same,Ratio IC50,Saccharomyces cerevisiae [16],20.5
same,inhibition,[17],Active
same,Activity,HCC1937,Active
same,Activity,MCF-10A,Active
same,Activity,BT-474,Active
same,Activity,MDA-MB-231 [18],Active
same,inhibition,[19],Active
same,IC50,Saccharomyces cerevisiae [20],1.11 µM
same,inhibition,[21],Active
